A selection: hits, their analogues and other compounds. The true share with any hit is near 2.1%.
Insulin prom up – MIN6 insulin promoter up-regulation; MIN6 insulin promoter-GFP reporter, high-content imaging; stronger effect = higher value; z-score at 5 µM; 0.3% of 190,000 active; AID 1625;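 active = z-score above 3 at 5 µM with at least 500 cells counted in the well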
RBBP9 inhibitor – human RBBP9 hydrolase inhibition; O75884; recombinant RBBP9, FP-Rh probe fluorescence polarization; inhibition, % at 7.94 µM; 0.2% of 220,000 active;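 active = inhibition above the campaign mean of all tested compounds plus 3 SD, cut at about 14% in these data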;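 note: plate controls were DMSO wells with RBBP9 for no effect and wells lacking RBBP9 protein for full effect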
Target sequence (O75884 whole entry, looked up): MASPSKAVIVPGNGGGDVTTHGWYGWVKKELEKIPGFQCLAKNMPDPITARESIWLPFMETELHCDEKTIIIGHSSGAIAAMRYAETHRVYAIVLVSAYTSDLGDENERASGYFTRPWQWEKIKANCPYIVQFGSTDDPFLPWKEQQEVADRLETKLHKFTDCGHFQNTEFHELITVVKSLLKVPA
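Material: RBBP9 protein. Amount: RBBP9 at 2.5 µM in dispensed solution, before mixing. Schedule: 30 min then 45 min, 25 °C. Medium: Tris buffer pH 8.0, NaCl, Pluronic. Measured by: fluorescence polarization. Measure: percent inhibition from mP, scaled between DMSO and no-protein wells. Replication: one well per compound.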
PKD1 inh – blocks activity of human protein kinase D1; Q15139; PKD1 kinase fluorescence polarization assay; inhibition, % (no concentration beside the values); 0.056% of 200,000 active; AID 797; in the data active = inhibition above about 50%
Arbovirus inh – blocks arbovirus infection. arbovirus infection cell-based antiviral screen. inhibition, % at 10 µM. 0.37% of 200,000 active. AID 1251; in the data active = inhibition above about 30%
Autophagy mod – alters autophagy in cells; MEF GFP-LC3 puncta imaging; test concentration mostly 10 µM; calls only at 10 µM (by protocol); 0.98% of 190,000 active;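 active = percentage of spot-positive cells more than 3 SD above its plate mean, without a fluorescence outlier flag or 80% toxicity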;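 note: spot-positive cell cutoff set from DMSO-treated cells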
Insulin prom inh – TRM-6 insulin promoter activity inhibition; TRM-6 cells (human fetal islet line), insulin promoter-eGFP reporter, imaging; reporter expression induced with tamoxifen; inhibition, % at 2 µM; 0.9% of 130,000 active;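 active = inhibition above the mean plus 3 SD, with well images judged a real hit on visual review, cut at about 60% in these data, passing the limit was not always enough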
An asterisk follows results filed as active.

Cc1ccc(NC(=O)N/C=C/c2ccccc2)cc1 was read as Insulin prom up -0.88, RBBP9 inhibitor -2, PKD1 inh -10, Arbovirus inh 9, Autophagy mod inactive and Insulin prom inh 17.
For COc1ccc(CNC(=O)C(C#N)c2nc3ccccc3nc2N2CCCC2)cc1 (stereo not given) the results were Insulin prom up 2.2, RBBP9 inhibitor 4, PKD1 inh 3, Arbovirus inh 6 and Autophagy mod active.
For CCC(=O)OCC(=O)c1c(N)n(Cc2ccccc2)c(=O)n(C)c1=O the results were Insulin prom up 3.3*, RBBP9 inhibitor 0, PKD1 inh -4, Arbovirus inh -8, Autophagy mod inactive and Insulin prom inh -36.
O=C(/C=C/c1ccc(N2CCCCC2)c([N+](=O)[O-])c1)c1ccc(O)cc1 was read as Insulin prom up -0.11, RBBP9 inhibitor 1, PKD1 inh 1, Arbovirus inh -25, Autophagy mod inactive and Insulin prom inh 83*.
For O=S(=O)(c1ccc(Oc2ccc(Cl)cc2)c(S(=O)(=O)N2CCCCC2)c1)N1CCCCC1 the results were Insulin prom up -1.8, RBBP9 inhibitor 1, PKD1 inh -11, Arbovirus inh 38*, Autophagy mod inactive and Insulin prom inh -54.
`N#C/C(=C\c1ccc(N2CCOCC2)o1)c1ccccc1` gave RBBP9 inhibitor 2, PKD1 inh -8, Arbovirus inh -6 and Autophagy mod inactive.
For CCn1c(C(C)NC(=O)c2cccc(C)c2)n[nH]c1=S (stereo not given) the results were Insulin prom up -0.54, RBBP9 inhibitor -6, PKD1 inh -3, Arbovirus inh -9 and Autophagy mod inactive.
CCn1nc(C)c(Br)c1-c1nc(CS(=O)(=O)c2ccsc2)no1 was read as Insulin prom up 0.17 and RBBP9 inhibitor -11.
`CCC(CC)NC(=O)CON=C1c2ccccc2-c2ccccc21` gave Insulin prom up 0.1, RBBP9 inhibitor -7, PKD1 inh 0, Arbovirus inh -7, Autophagy mod inactive and Insulin prom inh -88.
Screening CCCCc1nn2c(N)c(/C=C3\C=Nc4ccccc43)c(=O)nc2s1 returned Insulin prom up 1.3, RBBP9 inhibitor 7, PKD1 inh -5, Arbovirus inh 33*, Autophagy mod inactive and Insulin prom inh -67.
`S=C(Nc1ccc2cn[nH]c2c1)Nc1ccc(Cl)cc1Cl` gave RBBP9 inhibitor 2, PKD1 inh 8, Arbovirus inh 12, Autophagy mod inactive and Insulin prom inh -15.
COc1ccc(-n2c(C)cc(C(=O)NC3CCCCC3)c2C)cc1 was read as Insulin prom up 2.2, RBBP9 inhibitor -2, PKD1 inh -4, Arbovirus inh -9, Autophagy mod inactive and Insulin prom inh 8.
CCN(CC)CCN1C(=O)C(O)=C(C(=O)c2ccc(C)o2)C1c1ccccn1 (stereo not given) was read as RBBP9 inhibitor 0, PKD1 inh 14, Autophagy mod active and Insulin prom inh -230.
`CC(=Nc1ccc(C)cc1)c1sc2ccccc2c1O` gave Insulin prom up 0.59, RBBP9 inhibitor 2, PKD1 inh -6, Arbovirus inh -3, Autophagy mod inactive and Insulin prom inh 26.
Screening Cc1cnc(NC(=O)c2ccc(-c3nc4ccccc4s3)o2)s1 returned Insulin prom up 0.21, RBBP9 inhibitor -10, PKD1 inh 3, Arbovirus inh 51* and Autophagy mod inactive.
`CSc1ccc(C2C(C#N)=C(N)Oc3c2ccc(=O)c2c(C)oc(C)c32)cc1` (stereo not given) gave Insulin prom up 1.5, RBBP9 inhibitor -2, PKD1 inh 0, Arbovirus inh -3, Autophagy mod inactive and Insulin prom inh -29.
For COc1ccc(C)cc1NC(=O)COC(=O)c1c(C)noc1C the results were Insulin prom up -0.24, RBBP9 inhibitor -5, PKD1 inh -9, Arbovirus inh -4, Autophagy mod inactive and Insulin prom inh 62.
For COc1ccc(N2CCN(c3ccc(N4C(=O)COCC4=O)cc3[N+](=O)[O-])CC2)cc1 the results were Insulin prom up -0.17, RBBP9 inhibitor -1, PKD1 inh -11, Arbovirus inh -20, Autophagy mod inactive and Insulin prom inh -4.
Screening O=C(c1ccccc1F)N1CCC(O)(c2cccnc2)CC1 returned Insulin prom up -1.4, RBBP9 inhibitor 1, PKD1 inh 12, Arbovirus inh -11 and Autophagy mod inactive.
Screening CC1(C)CC(=O)c2cc(OCC(=O)N3CCOCC3)ccc2O1 returned RBBP9 inhibitor 5, PKD1 inh -2, Arbovirus inh 7, Autophagy mod inactive and Insulin prom inh -21.
`CN(Cc1cccs1)C(=O)Cn1cnc2ccccc2c1=O` gave RBBP9 inhibitor 3, PKD1 inh 2, Arbovirus inh 1 and Autophagy mod active.
For Clc1ccc2c(N/N=C/c3cccnc3)ccnc2c1 the results were Insulin prom up -0.3, RBBP9 inhibitor -9, PKD1 inh 1, Arbovirus inh -20, Autophagy mod inactive and Insulin prom inh 93*.
For CC(=Nc1ccc(C)cc1C)c1sc2ccccc2c1O the results were Insulin prom up 4*, RBBP9 inhibitor -2, PKD1 inh -8, Arbovirus inh -11 and Autophagy mod inactive.
CCn1cc(Cl)c(C(=O)N2N=C(c3ccc4ccccc4c3)CC2c2ccccc2O)n1 (stereo not given) was read as Insulin prom up -0.24, RBBP9 inhibitor -8, PKD1 inh 2, Arbovirus inh 17, Autophagy mod inactive and Insulin prom inh 67*.
Screening COc1cc(-c2nnc(-c3cccs3)o2)cc(OC)c1OC returned Insulin prom up 1.9, RBBP9 inhibitor -6, PKD1 inh -4, Arbovirus inh -3, Autophagy mod inactive and Insulin prom inh -93.
For CCCC1C(=O)N(Cc2ccccc2)C(=O)CC1C (stereo not given) the results were RBBP9 inhibitor -10.
For Cc1ccc(NC(=O)C2CC(=O)n3c(nc4ccccc43)N2)cc1Cl (stereo not given) the results were Insulin prom up -0.43, RBBP9 inhibitor 1, PKD1 inh -8, Arbovirus inh -11, Autophagy mod inactive and Insulin prom inh 73*.
CCCS(=O)(=O)N1CCCC(C(=O)NCCCN(CC)c2cccc(C)c2)C1 (stereo not given) was read as Insulin prom up -1.8, RBBP9 inhibitor -2, PKD1 inh 2, Arbovirus inh 4 and Autophagy mod inactive.
For O=C1CN(C(=O)COc2ncnc3ccccc23)c2ccccc2N1 the results were Insulin prom up 4*, RBBP9 inhibitor 5, PKD1 inh -8, Arbovirus inh -4, Autophagy mod inactive and Insulin prom inh 0.
